# From PubChem
# Shown are actives, neighbours in structure and some others; about 2.3% of the full set was active somewhere.
# TRPC4 potent – positive allosteric modulators of TRPC4, primary screen, cell-based, mouse TRPC4beta, HEK293 mu-opioid, Fluo-4 calcium | Short transient receptor potential channel 4 (Mus musculus), Q9QUQ5 | DAMGO EC20, Fluo-4 Ca2+ flux; stronger effect = higher value | B-score at 10 µM | 0.42% of 310,000 active | AID 2227, 2009;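 active means B-score of calcium response area above 5 SD of library B-scores, with initial fluorescence ratio within 5 SD of library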;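 further: B-score of integrated fluorescence ratio over time as area under calcium response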
# Target sequence (Q9QUQ5 whole entry, looked up): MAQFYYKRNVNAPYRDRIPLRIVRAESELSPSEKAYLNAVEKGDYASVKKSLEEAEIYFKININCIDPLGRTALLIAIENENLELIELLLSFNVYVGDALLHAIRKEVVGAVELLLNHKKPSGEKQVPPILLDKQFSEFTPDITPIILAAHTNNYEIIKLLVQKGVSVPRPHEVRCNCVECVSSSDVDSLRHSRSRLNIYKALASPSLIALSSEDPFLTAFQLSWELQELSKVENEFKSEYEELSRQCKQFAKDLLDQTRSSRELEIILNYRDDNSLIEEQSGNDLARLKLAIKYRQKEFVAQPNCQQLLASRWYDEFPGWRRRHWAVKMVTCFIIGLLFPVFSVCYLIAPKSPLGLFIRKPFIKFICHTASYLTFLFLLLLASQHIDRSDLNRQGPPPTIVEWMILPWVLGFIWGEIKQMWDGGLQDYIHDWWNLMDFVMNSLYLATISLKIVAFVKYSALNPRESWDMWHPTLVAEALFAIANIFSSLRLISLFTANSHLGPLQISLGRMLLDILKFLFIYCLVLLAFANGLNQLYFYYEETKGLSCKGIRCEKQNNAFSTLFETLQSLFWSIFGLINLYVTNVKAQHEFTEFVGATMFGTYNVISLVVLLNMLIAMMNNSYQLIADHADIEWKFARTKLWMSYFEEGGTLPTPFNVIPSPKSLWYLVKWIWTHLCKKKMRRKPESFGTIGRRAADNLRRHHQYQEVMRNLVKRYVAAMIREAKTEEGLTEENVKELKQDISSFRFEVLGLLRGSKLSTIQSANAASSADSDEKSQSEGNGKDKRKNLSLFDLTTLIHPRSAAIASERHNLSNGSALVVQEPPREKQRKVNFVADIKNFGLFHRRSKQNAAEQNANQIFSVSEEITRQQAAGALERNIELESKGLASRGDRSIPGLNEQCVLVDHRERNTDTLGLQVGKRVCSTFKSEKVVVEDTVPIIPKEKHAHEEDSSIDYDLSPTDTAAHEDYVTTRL
# TRPC6 act – mouse TRPC6 channel activators, primary screen, cell-based, HEK293, membrane potential dye; Short transient receptor potential channel 6 (Mus musculus), Q61143; HEK293-TRPC6 membrane potential dye fluorescence; stronger effect = higher value; B-score at 10 µM; 0.13% of 310,000 active;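 active means B-score of the integrated fluorescence ratio above library mean plus 3 SD, and starting fluorescence ratio within library mean plus 5 SD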;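 further: higher score means more depolarization so channel activation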
# TRPC4 act – activators of mouse TRPC4 channel, primary screen, Fluo4 calcium, HEK293 TRPC4beta/mu-opioid cells. Short transient receptor potential channel 4 (Mus musculus), Q9QUQ5. Fluo4 calcium fluorescence; stronger effect = higher value. B-score at 10 µM. 0.49% of 310,000 active;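 active means B-score above 5 SD of library B-scores, and initial fluorescence ratio not above library mean plus 5 SD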;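 further: positive B-score marks a calcium rise read as TRPC4 activation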
#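 Technique: kinetic Fluo4 calcium fluorescence; Test system: TRPC4beta and mu-opioid receptor HEK293 stable cells; Measure: B-scored integrated calcium fluorescence ratio; Benchmarks: low control buffer alone, high control maximal DAMGO; Schedule: 45 min room-temperature Fluo4 loading, 110 s read.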
# TRPC6 inhibitor – mouse TRPC6 channel inhibitors, primary screen, cell-based, HEK293, membrane potential dye; ACh-evoked depolarization; stronger effect = lower value; B-score at 10 µM; 1.1% of 310,000 active;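 active means B-score under library mean minus 3 SD, initial fluorescence not abnormally high, positive integrated signal ratio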;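 further: B-score derived from integrated fluorescence ratio over the kinetic read; more negative B-score means stronger inhibition of depolarization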
# TRPC4 block – inhibitors of mouse TRPC4 channel, primary screen, Fluo4 calcium, HEK293 TRPC4beta/mu-opioid cells | 0.39% of 300,000 active | DAMGO-evoked Fluo4 calcium flux; stronger effect = lower value | B-score at 10 µM;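 active means B-score over 3 SD under the library average, no early fluorescence shift, positive overall ratio signal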
#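 Assay system – HEK293 line stably carrying TRPC4beta and mu-opioid receptor · Doses – single dose · Detection – Fluo4 calcium-dye fluorescence, kinetic read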
# Active calls of the source: *; i = inactive; . = no result shown.
SMILES,TRPC4 potent,TRPC6 act,TRPC4 act,TRPC6 inhibitor,TRPC4 block
O=C(/C=C/c1ccccc1)NCCCNC(=O)/C=C/c1ccccc1,i,i,i,i,i
Cc1ccc2nc(SCC(=O)Nc3cc(C)on3)nc(=O)n2c1,i,i,i,i,i
CCCCN(CC)CCCNC(=O)c1cc2c(-c3ccc(OC)c(OC)c3)nn(C)c2s1,i,i,82*,i,i
O=c1[nH]c(-[n+]2ccc3ccccc3c2)c(/C=N/N=C(\[O-])c2ccccc2)s1,i,i,i,i,-6*
Clc1ccc(C[n+]2cc(-c3ccccc3)n3c2CCC3)cc1Cl,i,i,i,i,-6*
Cc1ccccc1N1CCN(C(=O)c2ccccc2NC(=O)c2ccccc2C(=O)O)CC1,i,i,i,i,i
COc1cccc(-c2noc(CCCC(=O)Nc3ccc(C(N)=O)cc3)n2)c1,i,i,i,i,i
O=C(NC1CCCCC1)N1CCN(c2ccccc2)CC1,i,i,i,i,i
CCC1=Nc2cc(C(=O)N3CCCCC3)ccc2Sc2ccc(C)cc21,i,i,i,i,i
COc1ccc(CCNCC(=O)Nc2ccccc2C(F)(F)F)cc1,i,i,i,i,i
O=C(Nc1ccc(F)cc1)Nc1cc(S(=O)(=O)N2CCOCC2)ccc1N1CCCC1,39*,i,i,i,i
Cc1ccc(C)c(-c2ccc(=O)n(Cc3ccc(F)cc3Cl)n2)c1,13*,i,i,i,i
COc1ccc(C2CC(=O)c3cnc(N4CCN(Cc5ccccc5)CC4)nc3C2)cc1 (stereo unspecified),19*,i,i,i,i
CN(C)C(CNC(=O)c1cnc(Cl)c(Cl)c1)c1ccccc1 (stereo unspecified),i,i,223*,i,i
COc1ccccc1C1CCN(Cc2ccc(Cl)c(Cl)c2)CC1,i,i,i,i,i
O=C(CNCc1ccc(F)cc1)Nc1ccccc1[N+](=O)[O-],i,i,i,i,i
Cc1ccc(Nc2c(N)c(=O)oc3ccccc23)cc1,31*,i,i,i,i
O/N=C/c1ccccc1Oc1ccc(Cl)cc1,i,i,i,i,-6*
Cc1[nH]c2ccccc2c1SCCN,i,i,i,i,i
CCCN(CCC)CCCNC(=O)c1cc2c(=O)n(C)c3ccccc3c2n1C,16*,i,59*,i,i
CCCC1=Nc2cc(C(=O)N3CCCC3)ccc2Sc2ccc(C)cc21,i,i,54*,i,i
CN(CCNC(=O)CCCOc1cc(=O)n(C)c2ccccc12)Cc1ccccc1,i,i,99*,i,i
CCn1c(N2CCN(S(=O)(=O)c3ccc(F)cc3)CC2)nc2ccccc21,i,i,i,i,i
Cc1ccc(-c2nnc(N3CCC(C)CC3)c3ccccc23)cc1C,63*,i,i,i,i
CC(=O)N1N=C(c2ccc(Br)cc2)OC1(C)CC(=O)Nc1ccccc1 (stereo unspecified),15*,i,i,i,i
SMILES,TRPC4 potent,TRPC6 act,TRPC4 act,TRPC6 inhibitor,TRPC4 block
CN1CCN(Cc2nc3ccccc3n2C)CC1CCO (stereo unspecified),19*,i,i,i,i
COc1ccc(/C=N/NC(=O)c2ccc(F)cc2)cc1CN1CCc2cc(OC)c(OC)cc2C1C (stereo unspecified),i,i,i,i,-6*
Cc1cc(OCC(=O)NCCc2c[nH]c3ccccc23)c2c(C)cc(=O)oc2c1,i,i,i,i,i
COc1ccc(CNc2nc(-c3cccnc3)nn2C(=O)C(C)C)cc1,i,i,i,i,-5*
Cc1ccccc1N(C(=O)c1snc(C(N)=O)c1N)C(C)C(=O)NC1CCCCC1 (stereo unspecified),i,i,i,i,-6*
Cc1cc(OCC(O)CN)ccc1Cl (stereo unspecified),i,i,143*,i,i
